Experimental data as given in article PMC8920403 (Drug Delivery, 2022).

Legend:
[1] = system: corneal neovascularization (CNV); assay: Alkali burn injury induced CNV in mice; type: in vivo, BALB/c mice; settings: SRB-NLC 0.0125-0.05%, fluorescein staining
Procedure, shortened: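 Male BALB/c mice (20–25 g) were anaesthetised with 1% sodium pentobarbital i.p. (80 mg/kg) plus 0.4% oxybuprocaine drops. 2 μL of 0.1 M NaOH on filter paper was applied to the right central cornea for 20 s, then rinsed with 20 mL saline. Groups of 16 received saline, test-compound lipid carrier (0.05, 0.025 or 0.0125%) or dexamethasone drops, 5 μL twice daily for 7 days. On day 7, corneas from three mice per group were fixed in 4% paraformaldehyde for 48 h, paraffin-processed, and 5 µm sagittal sections were H&E stained.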

[2] = Ocular pharmacokinetics in rabbit eyes; type: in vivo, New Zealand White rabbits; settings: after single topical administration; limit of quantitation 0.01 μg/mL
Procedure, shortened: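 Forty-two male New Zealand White rabbits (2.0–2.5 kg) were split into lipid-carrier and suspension groups. Each received a single 50 μL instillation into the lower conjunctival sac of both eyes, with lids held closed for 15 s. At preset times, rabbits were killed with i.v. 4% phenobarbital sodium via the marginal ear vein. After a saline rinse of the ocular surface, aqueous humour was drawn at the limbus with a 26-G needle.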

[3] = system: experimental CNV; settings: oral administration, dose-dependent; ref Seo et al., 2012; cited from earlier work
[4] = system: endothelial cells; settings: at a dose of 7.5 µg/mL (0.1–100 µg/mL studied); ref Thiele et al., 2013; cited from earlier work
[5] = system: neovascular corneal area; settings: topical solution 0.05 mg/mL SRB and 0.07 mg/mL DMSO; ref Yildirim et al., 2020; cited from earlier work
[6] = system: VEGF-A; assay: ELISA of VEGF-A in cornea of alkali burn CNV mice; type: in vivo, BALB/c mice; settings: dexamethasone eye drops, days 3 and 7, P < 0.05
Procedure, shortened: (§1)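 Alkali-burn CNV mice (0.1 M NaOH, 20 s) were given saline, test-compound lipid carrier or dexamethasone drops, 5 μL twice daily. On days 3 and 7, five mice per group were killed. Corneas were weighed, frozen at −80 °C, thawed at 4 °C for 0.5 h and minced. Tissue was extracted in 100 μL RIPA on ice for 1.5 h and spun at 12,000 rpm, 4 °C, 5 min. ELISA absorbance was read at 450 nm and normalised to BCA total protein. Mean ± SD; one-way ANOVA, with t test for pairs.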

[7] = system: PDGF-AB; assay: ELISA of PDGF-AB in cornea of alkali burn CNV mice; type: in vivo, BALB/c mice; settings: dexamethasone eye drops, days 3 and 7, P < 0.05
Procedure, shortened: as §1

Compound	Recovery of corneal epithelial defects after alkali burn injury [1]	SRB levels in the aqueous humor (AH) [2] [µg/mL]	Development of experimental CNV [3]	Toxic effects on endothelial cells [4]	Percentage of the neovascular corneal area vs DMSO alone [5]	VEGF-A level in corneal tissue vs saline group [6]	PDGF-AB level in corneal tissue vs saline group [7]
CNC(=O)c1cc(Oc2ccc(NC(=O)Nc3ccc(Cl)c(C(F)(F)F)c3)cc2)ccn1 [SRB, Sorafenib]	could effectively promote the recovery of corneal epithelial defects	< 0.01	significantly reduced the development of experimental CNV	no toxic effects	significantly lower		
Dexamethasone sodium phosphate						significantly lower	significantly lower
